Results on one compound are retold here after ChEMBL document CHEMBL4371044, “Celastrol Promotes Weight Loss in Diet-Induced Obesity by Inhibiting the Protein Tyrosine Phosphatases PTP1B and TCPTP in the Hypothalamus” (J Med Chem, 2018).

Calls of active or inactive are those of the source. The rule behind the calls is not given here.

Usually kon stands for the second-order rate constant of association. Broadly, the IC50 is the point on the concentration scale where inhibition reaches its midpoint. High values mean a need for much substance, low ones inhibition by little substance.

Assay [1] concerns Mus musculus. Kind of assay: Antiobesity activity in high fat diet-induced obese Ptpn1fl/fl null C57BL/6 mouse assessed as reduction in body weight at 100 ug/kg, ip for 10 consecutive days. Type of assay: functional, organism-based. The method in brief:
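Male Ptpn1fl/fl, Ptpn2fl/fl or double-floxed mice: chow 8 weeks, then high-fat diet (45% energy from fat) 12 weeks. Bilateral intra-ARC stereotaxic injection of rAAV-CMV-Cre-GFP or rAAV-CMV-GFP, 100 nL/side. After 2 weeks recovery, vehicle or 100 μg/kg ip daily at 6 pm for 10 days; body weight tracked; two-way repeated-measures ANOVA with Tukey test; means ± SEM.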

In assay [2] the target is T1, Tyrosine-protein phosphatase non-receptor type 2 (Homo sapiens) (UniProt P17706).
T1 sequence (whole entry): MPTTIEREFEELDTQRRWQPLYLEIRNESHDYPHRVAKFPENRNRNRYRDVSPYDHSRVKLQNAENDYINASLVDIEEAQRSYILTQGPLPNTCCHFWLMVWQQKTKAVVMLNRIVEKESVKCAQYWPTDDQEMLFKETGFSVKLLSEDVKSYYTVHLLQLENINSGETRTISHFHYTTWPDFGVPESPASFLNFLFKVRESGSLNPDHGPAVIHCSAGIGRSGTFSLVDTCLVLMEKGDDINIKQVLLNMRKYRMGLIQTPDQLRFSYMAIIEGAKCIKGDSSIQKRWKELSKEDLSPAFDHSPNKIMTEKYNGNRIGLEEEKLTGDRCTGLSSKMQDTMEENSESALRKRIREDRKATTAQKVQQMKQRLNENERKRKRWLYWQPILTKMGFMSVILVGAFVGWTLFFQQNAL
Description: Non competitive inhibition of human N-terminal His6-tagged TCPTP catalytic domain (1 to 336 residues) expressed in Escherichia coli strain Rosetta2 (DE3) using DiFMUP as substrate preincubated for 10 mins followed by substrate addition and measured after 10 mins by fluorescence assay Michaelis-Menten plot analysis.

In assay [3] the target is T2, Tyrosine-protein phosphatase non-receptor type 1 (Homo sapiens, UniProt P18031).
T2 sequence (P18031 whole entry): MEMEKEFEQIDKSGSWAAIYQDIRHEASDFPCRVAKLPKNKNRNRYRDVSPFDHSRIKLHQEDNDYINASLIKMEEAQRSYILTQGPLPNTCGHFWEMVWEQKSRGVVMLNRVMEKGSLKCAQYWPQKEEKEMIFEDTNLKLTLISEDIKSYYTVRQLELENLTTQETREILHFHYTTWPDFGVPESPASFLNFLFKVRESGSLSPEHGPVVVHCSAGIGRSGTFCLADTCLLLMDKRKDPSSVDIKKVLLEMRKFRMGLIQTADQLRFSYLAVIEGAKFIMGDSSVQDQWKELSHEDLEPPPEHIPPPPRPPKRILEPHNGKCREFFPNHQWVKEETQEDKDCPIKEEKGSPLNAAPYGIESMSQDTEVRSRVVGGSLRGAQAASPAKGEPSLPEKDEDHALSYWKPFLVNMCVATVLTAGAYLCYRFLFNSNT
Description: Binding affinity to human N-terminal His6-tagged PTP1B catalytic domain (1 to 298 residues) expressed in Escherichia coli strain Rosetta2 (DE3) assessed as association rate constant […].

In assay [4] the target is T3, Tyrosine-protein phosphatase non-receptor type 1 (Homo sapiens) (UniProt P18031).
T3 sequence (whole entry): T2 sequence (P18031 whole entry)
Kind of assay: Non-competitive inhibition of human N-terminal His6-tagged PTP1B catalytic domain (1 to 393 residues) expressed in Escherichia coli strain Rosetta2 (DE3) at 500 uM in presence of 4'-aminoxanilic acid by STD-NMR spectroscopic method.

In assay [5] the target is T4, Receptor-type tyrosine-protein phosphatase eta (Homo sapiens, UniProt Q12913).
T4 sequence (Q12913 whole entry): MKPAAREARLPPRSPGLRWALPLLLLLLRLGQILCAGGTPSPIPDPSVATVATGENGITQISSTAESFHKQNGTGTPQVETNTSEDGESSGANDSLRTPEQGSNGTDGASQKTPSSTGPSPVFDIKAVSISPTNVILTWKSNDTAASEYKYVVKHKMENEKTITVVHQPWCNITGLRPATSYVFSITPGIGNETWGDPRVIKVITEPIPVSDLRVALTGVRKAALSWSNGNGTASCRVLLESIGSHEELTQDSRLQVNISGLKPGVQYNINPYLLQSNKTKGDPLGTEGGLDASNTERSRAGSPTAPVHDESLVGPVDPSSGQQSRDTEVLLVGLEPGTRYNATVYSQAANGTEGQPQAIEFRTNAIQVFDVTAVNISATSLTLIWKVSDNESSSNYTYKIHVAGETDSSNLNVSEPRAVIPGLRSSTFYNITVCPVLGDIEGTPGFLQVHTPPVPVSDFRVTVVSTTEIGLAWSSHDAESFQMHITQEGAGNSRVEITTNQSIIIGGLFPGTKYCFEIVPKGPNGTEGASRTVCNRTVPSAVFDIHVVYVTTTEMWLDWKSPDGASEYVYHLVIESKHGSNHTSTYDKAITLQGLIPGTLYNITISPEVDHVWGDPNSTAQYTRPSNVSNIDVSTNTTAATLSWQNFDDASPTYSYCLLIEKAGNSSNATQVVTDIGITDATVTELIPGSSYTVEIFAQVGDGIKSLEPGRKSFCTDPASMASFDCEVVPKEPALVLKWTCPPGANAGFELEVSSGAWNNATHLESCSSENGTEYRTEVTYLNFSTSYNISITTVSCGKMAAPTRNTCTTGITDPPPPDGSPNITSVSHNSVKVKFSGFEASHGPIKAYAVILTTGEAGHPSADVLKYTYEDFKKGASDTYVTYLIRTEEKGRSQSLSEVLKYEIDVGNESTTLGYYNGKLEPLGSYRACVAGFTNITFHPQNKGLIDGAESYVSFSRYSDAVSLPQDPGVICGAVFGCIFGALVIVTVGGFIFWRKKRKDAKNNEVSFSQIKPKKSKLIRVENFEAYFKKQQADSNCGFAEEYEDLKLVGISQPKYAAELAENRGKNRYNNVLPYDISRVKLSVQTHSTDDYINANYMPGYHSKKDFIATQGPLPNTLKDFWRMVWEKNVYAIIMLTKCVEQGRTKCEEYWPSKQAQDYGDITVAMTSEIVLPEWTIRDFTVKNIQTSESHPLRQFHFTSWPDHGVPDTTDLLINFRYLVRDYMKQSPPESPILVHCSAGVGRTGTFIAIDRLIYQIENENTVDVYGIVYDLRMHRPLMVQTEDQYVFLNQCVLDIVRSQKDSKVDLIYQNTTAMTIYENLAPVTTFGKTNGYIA
Description: Inhibition of human PTPRJ (1019 to 1311 residues) expressed in Escherichia coli strain BL21(DE3) using DiFMUP as substrate preincubated for 10 mins followed by substrate addition and measured after 10 mins by fluorescence assay. The gist of the method:
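Selectivity panel on enzymes expressed in E. coli BL21(DE3), purified by nickel affinity then size exclusion. DiFMUP fluorescence assay run as for PTP1B/TCPTP, with per-enzyme conditions in a supplementary table; nonlinear regression for IC50; three independent experiments.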

For the compound `CC1=C(O)C(=O)C=C2C1=CC=C1[C@@]2(C)CC[C@@]2(C)[C@@H]3C[C@](C)(C(=O)O)CC[C@]3(C)CC[C@]12C` [CELASTROL], in assay [1], the result was Active. Also, the inhibition result in assay [2] and in assay [4] was “Active” each time. In addition, the kon in assay [3] was determined as 59.46 M⁻¹ s⁻¹. In assay [5], this compound registered an IC50 of 111 µM.
